Published values collected from several papers.
Protocols differ between the studies behind these lines.
Observed: cell growth or viability

For Cc1n(Cc2ccc3ccccc3n2)cc[n+]1Cc1ccc2ccccc2c1, the TGI was 14.7 µM (NCI-H322M; SRB).
The viability of c1ccc(-c2ccc(CNCC3(N4CCCC4)COC3)s2)cc1 is reported as 52.6% (GBM6; 30 µM; 48 h).
The GI50 of CC(=O)c1c(C)c2cnc(Nc3ccc(N4CCNCC4)cn3)nc2n(C2CCCC2)c1=O is reported as 600 nM (HCC1428; resazurin).
The EC50 of COc1c(OCCCN2CCOCC2)ccc2c1N=C(NC(=O)c1cnc(N)nc1)N1CCN=C21 is reported as 3.7 nM (KPL4).
For O=C(c1cc(-c2ccccc2O)on1)N1CCN(C(c2ccccc2)c2ccccc2)CC1, the IC50 was greater than 10 µM (HEK293).
Cn1cc(-c2cc(N3CCCCS3(=O)=O)ccc2Oc2ccc(F)cc2F)c2c(F)c[nH]c2c1=O has a GI50 of 15 nM (Rec1; CCK-8; 72 h).
For Clc1ccc2c(NN=Cc3cccs3)ccnc2c1, the IC50 was greater than 10 µM (HEK293).
With COc1cc(N(C)CCN(C)C)c(NC(=O)C=C(C)C)cc1Nc1nc(N2CCc3sccc3C2)c2sccc2n1 the IC50 was 9.93 µM (NCI-H1975; MTT).
COc1cccc(Oc2ccccc2NC(=O)CNC(=O)c2cccc3ccccc23)c1 has a GI50 of 224 nM (SF-539; SRB; 48 h).
The viability of FC1CCN(C2(CNCc3ccc(-c4ccccc4Cl)o3)COC2)C1 (centres unmarked) is reported as 53.1% (T98G; 30 µM; 48 h).
For Cc1cc(=O)c(-c2ccc(Oc3ccc(C(F)(F)F)cc3)cc2)c(C)n1O, the IC50 was greater than 10 µM (HEK293).
With C=CC(=O)Nc1cccc(Oc2nc(Nc3ccc(N4CCN(C)CC4)cc3)nc3ccsc23)c1 the IC50 was 0.458 µM (NCI-H1975; MTT).
COc1ccc(-c2ccc(-c3ccc(C(=N)N)nc3)s2)cc1Cl has a GI50 of 1740 nM (SF-539; SRB).
For c1cc2c(cc1CNCC1(N3CCCC3)COC1)OCCO2, the viability was 97.2% (T98G; 30 µM; 48 h).
COc1cc(N(C)CCN(C)C)c(NC(=O)/C=C/C(C)C)cc1Nc1nc(N2CCc3sccc3C2)c2sccc2n1 gave an IC50 of 15.6 µM (NCI-H1975; MTT).
With Cc1cc(C)c(CNC(=O)c2cc(Cl)c3c(c2C)O[C@@](C)([C@H]2CC[C@H](N(C)C)CC2)O3)c(=O)[nH]1 the GI50 was 13 nM (KARPAS-422; 8 days).
For FC1CCN(C2(CNCc3ccc(-c4ccccc4)o3)COC2)C1 (centres unmarked), the viability was 72.7% (GBM6; 30 µM; 48 h).
O=C(c1cc(-c2ccco2)[nH]n1)N1CCN(S(=O)(=O)c2ccc(Br)cc2)CC1 has an IC50 of greater than 10 µM (HEK293).
Fc1ccc2[nH]cc(CNCC3(N4CCC(F)C4)COC3)c2c1 (centres unmarked) has a viability of 77.6% (GBM6; 30 µM; 48 h).
CCCc1n(Cc2ccc3ccccc3n2)cc[n+]1Cc1ccc2ccccc2c1 gave a TGI of 15 µM (NCI-H322M; SRB).
The IC50 of Cc1cc2nc(-c3ccc(C(=O)NC4CCN(Cc5ccccc5)CC4)s3)[nH]c2cc1C is reported as greater than 10 µM (HEK293).
With Fc1ccc2c(CNCC3(N4CCC(F)C4)COC3)c[nH]c2c1 (centres unmarked) the viability was 96.4% (T98G; 30 µM; 48 h).
With c1ccc(-c2n(Cc3ccc4ccccc4c3)cc[n+]2Cc2ccc3ccccc3c2)cc1 the TGI was 2.82 µM (NCI-H322M; SRB).
The IC50 of C=CC(=O)Nc1cc(Nc2nc(Nc3cnn(C)c3)c3sccc3n2)c(OC)cc1N(C)CCN(C)C is reported as 4.54 µM (NCI-H1975; MTT).
Cc1[nH]c(C)c(-c2ccc(OCCSc3ccncc3)cc2)c(=O)c1Br has an IC50 of greater than 10 µM (HEK293).
The GI50 of CC#CC(=O)N1CC[C@@H](n2cc(-c3ccc(Oc4c(F)cccc4F)cc3)c3c(N)n[nH]c(=O)c32)C1 is reported as 12100 nM (KARPAS-422; ATP luminescence; 72 h).
The GI50 of COc1ccc(-c2ccc(-c3ccc(C(=N)N)nc3)s2)cc1 is reported as 1730 nM (SF-539; SRB).
CCC(=O)Nc1cc(Nc2nc(N3CCOCC3)c3sccc3n2)c(OC)cc1N(C)CCN(C)C gave an IC50 of greater than 50 µM (NCI-H1975; MTT).
With COc1cc(-c2ccc(-c3ccc(C(=N)N)nc3)s2)cc(OC)c1OC the GI50 was 1620 nM (SK-MEL-28; SRB).
With COc1cc(N(C)CCN(C)C)c(NC(=O)C=C(C)C)cc1Nc1nc(Nc2cnn(C)c2)c2sccc2n1 the IC50 was 0.418 µM (NCI-H1975; MTT).
The IC50 of Cc1cc(=O)c(-c2ccc(Oc3ccc(Cl)cc3Cl)cc2)c(C)[nH]1 is reported as greater than 10 µM (HEK293).
The viability of c1cc2cc(CNCC3(N4CCCC4)COC3)ccc2[nH]1 is reported as 98.2% (T98G; 30 µM; 48 h).
CCOC(=O)c1cn(CC)c2cc(OCc3ccccc3)ccc2c1=O gave an IC50 of greater than 10 µM (HEK293).
For Cc1cccc2cc(CNCC3(N4CCCC4)COC3)cnc12, the viability was 104% (GBM6; 30 µM; 48 h).
C=CC(=O)Nc1cc(Nc2nc(N3CCc4sccc4C3)c3cccnc3n2)c(OC)cc1N(C)CCN(C)C has an IC50 of 0.596 µM (NCI-H1975; MTT).
